Laboratory results as given in ChEMBL document CHEMBL3120115, “Synthesis and biological evaluation of 2-oxonicotinonitriles and 2-oxonicotinonitrile based nucleoside analogues” (Eur J Med Chem, 2014).

How the values were obtained:
[1] = tested on: Bacillus subtilis; experiment: Antimicrobial activity against Bacillus subtilis at 250 ug/disc after 48 hrs by well diffusion method; assay type: functional; conditions: read-out: DIZ
Method in brief: (§1)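 Well diffusion assay. Bacteria were grown on nutrient agar and fungi on Czapek's-Dox agar; spores were inoculated into sterilized medium, dispersed and poured into plates. Compounds were dissolved in DMF at 250 mg/mL and loaded into 1 cm wells. Plates stood 24 h refrigerated for diffusion, then were incubated at 35 °C for 48 h (bacteria) or 28 °C for 5-7 days (fungi). Inhibition zone diameter was read in mm. DMF-only wells served as negative control.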

[2] = tested on: Escherichia coli; experiment: Antimicrobial activity against Escherichia coli at 250 ug/disc after 48 hrs by well diffusion method; assay type: functional; conditions: read-out: DIZ; method in brief: as §1
[3] = tested on: Influenza A virus; experiment: Antiviral activity against Influenza A virus H3N2 by cytopathy assay; assay type: functional, organism-based
[4] = tested on: SARS-CoV; experiment: Antiviral activity against SARS coronavirus by visual/neutral red test; assay type: functional, organism-based; conditions: Severe acute respiratory syndrome-related coronavirus
[5] = tested on: Hepatitis B virus; experiment: Antiviral activity against Hepatitis B virus assessed as inhibition of viral infection by DNA virion assay; assay type: functional, organism-based
[6] = Selectivity index, ratio of CC50 for cytotoxicity to EC50 for Influenza A virus H3N2; assay type: toxicity; conditions: read-out: Ratio CC50/EC50
Method in brief: (§2)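 CC50 is the concentration at which 50% of cells die, and EC50 is the concentration inhibiting 50% of viral infection. SI is calculated as the CC50/EC50 ratio.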

[7] = tested on: Influenza A virus; experiment: Antiviral activity against Influenza A virus H1N1 by cytopathy assay; assay type: functional, organism-based
[8] = Selectivity index, ratio of CC50 for cytotoxicity to EC50 for HSV2; assay type: toxicity; conditions: read-out: Ratio CC50/EC50; method in brief: as §2
[9] = tested on: Human alphaherpesvirus 1; experiment: Antiviral activity against HSV1 assessed as inhibition of viral infection; assay type: functional, organism-based
[10] = tested on: West Nile virus; experiment: Antiviral activity against West Nile virus by visual/neutral red test; assay type: functional, organism-based
[11] = Selectivity index, ratio of CC50 for cytotoxicity to EC50 for HSV1; assay type: toxicity; conditions: read-out: Ratio CC50/EC50; method in brief: as §2
[12] = tested on: Human alphaherpesvirus 2; experiment: Antiviral activity against HSV2 assessed as inhibition of viral infection; assay type: functional, organism-based
[13] = tested on: Influenza B virus; experiment: Antiviral activity against Influenza B virus by cytopathy assay; assay type: functional, organism-based
[14] = tested on: Hepatitis C virus; experiment: Antiviral activity against Hepatitis C virus assessed as inhibition of viral infection by RNA replicon assay; assay type: functional, organism-based, Hepacivirus hominis
[15] = Selectivity index, ratio of CC50 for cytotoxicity to EC50 for Influenza A virus H1N1; assay type: toxicity; conditions: read-out: Ratio CC50/EC50; method in brief: as §2
[16] = tested on: Influenza A virus; experiment: Antiviral activity against Influenza A virus H5N1 by cytopathy assay; assay type: functional, organism-based
[17] = tested on: Aspergillus viridinutans; experiment: Antimicrobial activity against Aspergillus viridinutans at 250 ug/disc after 5 to 7 days by well diffusion method; assay type: functional; conditions: read-out: DIZ; method in brief: as §1
[18] = tested on: Aspergillus niger; experiment: Antimicrobial activity against Aspergillus niger at 250 ug/disc after 5 to 7 days by well diffusion method; assay type: functional; conditions: read-out: DIZ; method in brief: as §1
[19] = Selectivity index, ratio of CC50 for cytotoxicity to EC50 for Influenza B virus; assay type: toxicity; conditions: read-out: Ratio CC50/EC50; method in brief: as §2
[20] = Selectivity index, ratio of CC50 for cytotoxicity to EC50 for Influenza A virus H5N1; assay type: toxicity; conditions: read-out: Ratio CC50/EC50; method in brief: as §2

## CC1(C)S[C@@H]2[C@H](NC(=O)[C@H](N)c3ccccc3)C(=O)N2[C@H]1C(=O)O [AMPICILLIN]
[1]
  zone of inhibition at 250 µg/disc: 20 mm
[2]
  zone of inhibition at 250 µg/disc: 18 mm

## N#Cc1c(-c2cccs2)cc(-c2cccs2)nc1O
[3]
  EC50: 16 µM
[4]
  EC50: > 100 µM
[5]
  EC50: > 100 µM
[6]
  selectivity ratio: > 4.2
[7]
  EC50: 32 µM
[8]
  selectivity ratio: < 4.8
[9]
  EC50: > 12 µM
[10]
  EC50: > 4.6 µM
[11]
  selectivity ratio: < 4.7
[12]
  EC50: > 12 µM
[13]
  EC50: > 100 µM
[14]
  EC50: > 100 µM
[15]
  selectivity ratio: > 3.1
[16]
  EC50: > 100 µM

## C[C@@]1(O)[C@H](O)[C@@H](CO)O[C@H]1n1ccc(N)nc1=O
[14]
  EC50: 1.6 µM

## Nc1ccn([C@@H]2CS[C@H](CO)O2)c(=O)n1 [LAMIVUDINE]
[5]
  EC50: 0.035 µM

## CC1(C)O[C@@H]2C[C@H]3[C@@H]4C[C@H](F)C5=CC(=O)C=C[C@]5(C)[C@@]4(F)[C@@H](O)C[C@]3(C)[C@]2(C(=O)CO)O1 [FLUOCINOLONE ACETONIDE]
[17]
  zone of inhibition at 250 µg/disc: 31 mm
[18]
  zone of inhibition at 250 µg/disc: 22 mm

## CC(=O)OC[C@H]1O[C@@H](n2c(-c3ccccn3)cc(-c3ccc(Cl)cc3)c(C#N)c2=O)[C@H](OC(C)=O)[C@@H](OC(C)=O)[C@H]1OC(C)=O
[17]
  zone of inhibition at 250 µg/disc: 5 mm
[18]
  zone of inhibition at 250 µg/disc: 7 mm
[2]
  zone of inhibition at 250 µg/disc: 0 mm

## CC(=O)OC[C@H]1O[C@@H](n2c(-c3cccs3)cc(-c3cccs3)c(C#N)c2=O)[C@H](OC(C)=O)[C@@H](OC(C)=O)[C@@H]1OC(C)=O
[17]
  zone of inhibition at 250 µg/disc: 6 mm
[3]
  EC50: 40 µM
[4]
  EC50: > 32 µM
[5]
  EC50: > 100 µM
[6]
  selectivity ratio: > 2.5
[1]
  zone of inhibition at 250 µg/disc: 2 mm
[8]
  selectivity ratio: < 4
[9]
  EC50: > 60 µM
[10]
  EC50: > 3 µM
[11]
  selectivity ratio: < 4
[18]
  zone of inhibition at 250 µg/disc: 8 mm
[19]
  selectivity ratio: 1
[12]
  EC50: > 60 µM
[13]
  EC50: 32 µM
[14]
  EC50: > 100 µM
[2]
  zone of inhibition at 250 µg/disc: 0 mm
[16]
  EC50: > 100 µM

## CC(=O)OCCCCOc1nc(-c2ccccn2)cc(-c2ccc(Cl)cc2)c1C#N
[17]
  zone of inhibition at 250 µg/disc: 7 mm
[1]
  zone of inhibition at 250 µg/disc: 3 mm
[18]
  zone of inhibition at 250 µg/disc: 9 mm
[2]
  zone of inhibition at 250 µg/disc: 0 mm

## N#Cc1c(-c2cccs2)cc(-c2cccs2)n([C@@H]2O[C@H](CO)[C@@H](O)[C@H](O)[C@H]2O)c1=O
[17]
  zone of inhibition at 250 µg/disc: 6 mm
[1]
  zone of inhibition at 250 µg/disc: 2 mm

## CC(C)c1ccc(-c2cc(-c3cccs3)n([C@@H]3O[C@H](CO)[C@H](O)[C@H](O)[C@H]3O)c(=O)c2C#N)cc1
[17]
  zone of inhibition at 250 µg/disc: 6 mm
[1]
  zone of inhibition at 250 µg/disc: 3 mm
[2]
  zone of inhibition at 250 µg/disc: 5 mm

## CC(C)c1ccc(-c2cc(-c3cccs3)[nH]c(=O)c2C#N)cc1
[3]
  EC50: 22 µM
[4]
  EC50: > 26 µM
[5]
  EC50: > 100 µM
[6]
  selectivity ratio: > 4.5
[8]
  selectivity ratio: 1
[9]
  EC50: > 300 µM
[10]
  EC50: > 2.2 µM
[11]
  selectivity ratio: 1
[19]
  selectivity ratio: > 2.2
[12]
  EC50: > 300 µM
[13]
  EC50: 46 µM
[14]
  EC50: > 100 µM
[20]
  selectivity ratio: > 3.1
[16]
  EC50: 32 µM

## CC(=O)OC[C@H]1O[C@@H](n2c(-c3cccs3)cc(-c3ccc(C(C)C)cc3)c(C#N)c2=O)[C@H](OC(C)=O)[C@@H](OC(C)=O)[C@H]1OC(C)=O
[17]
  zone of inhibition at 250 µg/disc: 6 mm
[18]
  zone of inhibition at 250 µg/disc: 9 mm

## N#Cc1c(-c2ccc(Cl)cc2)cc(-c2ccccn2)n(CCCO)c1=O
[17]
  zone of inhibition at 250 µg/disc: 9 mm
[1]
  zone of inhibition at 250 µg/disc: 3 mm
[2]
  zone of inhibition at 250 µg/disc: 0 mm

## CC(C)c1ccc(-c2cc(-c3cccs3)n([C@@H]3O[C@H](CO)[C@@H](O)[C@H](O)[C@H]3O)c(=O)c2C#N)cc1
[17]
  zone of inhibition at 250 µg/disc: 8 mm
[1]
  zone of inhibition at 250 µg/disc: 10 mm
[18]
  zone of inhibition at 250 µg/disc: 7 mm
[2]
  zone of inhibition at 250 µg/disc: 0 mm

## N#Cc1c(-c2ccc(Cl)cc2)cc(-c2ccccn2)n([C@@H]2O[C@H](CO)[C@H](O)[C@H](O)[C@H]2O)c1=O
[17]
  zone of inhibition at 250 µg/disc: 7 mm
[1]
  zone of inhibition at 250 µg/disc: 2 mm
[2]
  zone of inhibition at 250 µg/disc: 0 mm

## N#Cc1c(-c2ccc(Cl)cc2)cc(-c2ccccn2)nc1OCCCCO
[17]
  zone of inhibition at 250 µg/disc: 5 mm
[1]
  zone of inhibition at 250 µg/disc: 2 mm
[18]
  zone of inhibition at 250 µg/disc: 7 mm
[2]
  zone of inhibition at 250 µg/disc: 0 mm

## NC(=O)c1ncn([C@@H]2O[C@H](CO)[C@@H](O)[C@H]2O)n1 [RIBAVIRIN]
[3]
  EC50: 2 µM
[6]
  selectivity ratio: > 160
[7]
  EC50: 10 µM
[19]
  selectivity ratio: > 130
[13]
  EC50: 2.4 µM
[15]
  selectivity ratio: > 32
[20]
  selectivity ratio: > 76
[16]
  EC50: 4.2 µM

## CC(=O)OC[C@H]1O[C@@H](n2c(-c3cccs3)cc(-c3ccc(C(C)C)cc3)c(C#N)c2=O)[C@H](OC(C)=O)[C@@H](OC(C)=O)[C@@H]1OC(C)=O
[17]
  zone of inhibition at 250 µg/disc: 7 mm
[3]
  EC50: 33 µM
[4]
  EC50: > 100 µM
[5]
  EC50: > 100 µM
[6]
  selectivity ratio: > 3
[1]
  zone of inhibition at 250 µg/disc: 1 mm
[8]
  selectivity ratio: > 4.9
[9]
  EC50: 67.2 µM
[10]
  EC50: > 4.7 µM
[11]
  selectivity ratio: > 4.4
[19]
  selectivity ratio: > 2.2
[12]
  EC50: 60.3 µM
[13]
  EC50: 40 µM
[14]
  EC50: > 100 µM
[2]
  zone of inhibition at 250 µg/disc: 0 mm
[20]
  selectivity ratio: 1
[16]
  EC50: 32 µM

## N#Cc1c(-c2ccc(Cl)cc2)cc(-c2ccccn2)[nH]c1=O
[3]
  EC50: > 2.6 µM
[4]
  EC50: > 0.32 µM
[5]
  EC50: > 100 µM
[7]
  EC50: 26 µM
[8]
  selectivity ratio: 1
[9]
  EC50: > 300 µM
[10]
  EC50: > 2.2 µM
[11]
  selectivity ratio: 1
[12]
  EC50: > 300 µM
[13]
  EC50: > 36 µM
[14]
  EC50: > 100 µM
[15]
  selectivity ratio: > 3.8
[16]
  EC50: > 100 µM

## CN(C)C=O [DIMETHYLFORMAMIDE]
[17]
  zone of inhibition at 250 µg/disc: 0 mm
[1]
  zone of inhibition at 250 µg/disc: 0 mm
[18]
  zone of inhibition at 250 µg/disc: 0 mm
[2]
  zone of inhibition at 250 µg/disc: 0 mm

## CC(=O)OCCOCn1c(-c2cccs2)cc(-c2cccs2)c(C#N)c1=O
[17]
  zone of inhibition at 250 µg/disc: 7 mm
[1]
  zone of inhibition at 250 µg/disc: 10 mm
[18]
  zone of inhibition at 250 µg/disc: 8 mm
[2]
  zone of inhibition at 250 µg/disc: 0 mm

## CC(C)c1ccc(-c2cc(-c3cccs3)n(COCCO)c(=O)c2C#N)cc1
[17]
  zone of inhibition at 250 µg/disc: 6 mm
[1]
  zone of inhibition at 250 µg/disc: 23 mm
[18]
  zone of inhibition at 250 µg/disc: 7 mm
[2]
  zone of inhibition at 250 µg/disc: 0 mm

## N#Cc1c(-c2cccs2)cc(-c2cccs2)n([C@@H]2O[C@H](CO)[C@H](O)[C@H](O)[C@H]2O)c1=O
[17]
  zone of inhibition at 250 µg/disc: 8 mm
[1]
  zone of inhibition at 250 µg/disc: 4 mm
[2]
  zone of inhibition at 250 µg/disc: 0 mm

## Nc1nc2c(ncn2COCCO)c(=O)[nH]1 [ACYCLOVIR]
[8]
  selectivity ratio: > 10.4
[9]
  EC50: 3.3 µM
[11]
  selectivity ratio: > 30.3
[12]
  EC50: 9.6 µM

## C=CCOc1nc(-c2ccccn2)cc(-c2ccc(Cl)cc2)c1C#N
[17]
  zone of inhibition at 250 µg/disc: 7 mm
[1]
  zone of inhibition at 250 µg/disc: 1 mm
[2]
  zone of inhibition at 250 µg/disc: 0 mm
